Data set [1] concerns Mycobacterium tuberculosis. The data set is described as follows: Antitubercular activity against Mycobacterium tuberculosis H37Rv ATCC 27294 assessed as growth inhibition after 16 to 24 hrs by microplate-Alamar Blue assay. The data set is classed as functional. A digest of the protocol: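 MIC against M. tuberculosis H37Rv (ATCC 27294), actively replicating, by microplate Alamar Blue assay.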
For orientation: Alamar Blue is a resazurin reagent that responds to reducing activity.

Data set [2] concerns Mycobacterium tuberculosis. The data set is described as follows: Antitubercular activity against recombinant Mycobacterium tuberculosis H37Rv ATCC 27294 expressing Vibrio harveyii luciferase gene with acetamidase promoter assessed as reduction of metabolic recovery after 10 days by low-oxygen recovery assay. As to conditions: H37Rv ATCC 27294, 240 h. The data set is classed as functional. A digest of the protocol: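 Low oxygen recovery assay on H37Rv (ATCC 27294), used as an in vitro model of nonreplicating persistent M. tuberculosis. Each MIC is a single measurement.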

Data set [3] concerns Mycobacterium tuberculosis. The data set is described as follows: Ratio of MIC for Mycobacterium tuberculosis H37Rv ATCC 27294 expressing Vibrio harveyii luciferase gene with acetamidase promoter by low-oxygen recovery assay to MIC for Mycobacterium tuberculosis H37Rv ATCC 27294 by microplate-Alamar Blue assay. The data set is classed as functional.
A further data set deals with Vero. The data set is described as follows: Cytotoxicity against African green monkey Vero cells assessed as cell viability after 72 hrs by MTS assay. The data set is classed as cell-based. As to conditions: Chlorocebus sabaeus. A digest of the protocol:
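Value reported as an IC50 against Vero cells.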
(Formazan colour is commonly taken as a measure of viable cells.)

Data set [4] is described as follows: Selectivity index, ratio of IC50 for African green monkey Vero cells to MIC for Mycobacterium tuberculosis H37Rv ATCC 27294. As to conditions: read-out: Selectivity Index. The data set is classed as toxicity, cell-based. The procedure, abridged: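 Selectivity index calculated as the Vero cell cytotoxicity IC50 divided by the MABA MIC against H37Rv. Cytotoxicity was measured on Vero cells.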

Converted amounts (≈) assume the structure as drawn.

Here are results for 45 compounds from ChEMBL document CHEMBL3102705, “Design, synthesis and investigation on the structure-activity relationships of N-substituted 2-aminothiazole derivatives as antitubercular agents” (Eur J Med Chem, 2014).

The MIC is the lowest concentration found to suppress growth. Take `Cc1ccc(Nc2nc(C)cs2)cc1`: the MIC in data set [1] was more than 128 µM.

A word on the IC50: it is the point on the concentration scale where inhibition reaches its midpoint. Take `COc1ccc(-c2csc(Nc3ccc(C)cc3)n2)cc1`: the values for the minimum inhibitory concentration (MIC) in data set [2] and in data set [1] were 31.8 µM and 13 µM (≈ 3.85 µg/mL), respectively. The Ratio in data set [3] amounted to 2. For the same compound, in the data set on Vero, the IC50 is more than 128 µM.

Turning to `Clc1cc(Cl)cc(Nc2nc(-c3ccccc3)c(Cc3ccccc3)s2)c1`, the MIC in data set [1] worked out at 20 µM (≈ 8.23 µg/mL). Besides, in the data set on Vero, the IC50 amounted to 82.7 µM.

For the compound `Fc1ccc(C(F)(F)F)cc1-c1csc(N(Cc2ccccc2)c2cc(Cl)cc(Cl)c2)n1`, the MIC in data set [1] was more than 128 µM.

Consider `Clc1cc(Cl)cc(Nc2nc3c(s2)Cc2ccccc2-3)c1`, for which the MIC in data set [1] was more than 128 µM.

In the case of `Fc1ccc(Nc2nc3c(s2)Cc2ccccc2-3)cc1`, the MIC in data set [1] is more than 128 µM.

For the compound `Clc1cc(Cl)cc(Nc2nc3c(s2)-c2ccccc2C3)c1`, the MIC in data set [1] is more than 128 µM.

As for `Clc1cc(Cl)cc(Nc2nc3c(s2)CCc2ccccc2-3)c1`, in data set [1], the MIC stood at 43.3 µM (≈ 15 µg/mL).

Regarding `Fc1ccc(C(F)(F)F)cc1-c1csc(NC2CCCCC2)n1`, in data set [1], the MIC was 30.3 µM (≈ 10.4 µg/mL).

Regarding `Cc1ccc(Nc2ncc(-c3ccccc3)s2)cc1`, in data set [1], the MIC was more than 128 µM.

`CN(C)c1nc(-c2cc(C(F)(F)F)ccc2F)cs1`: the MIC in data set [1] is more than 128 µM.

Turning to `Fc1ccc(C(F)(F)F)cc1-c1csc(N2CCCCC2)n1`, the MIC in data set [1] worked out at 56.5 µM (≈ 18.7 µg/mL).

With `CC(=O)N1CCN(c2nc(-c3cc(C(F)(F)F)ccc3F)cs2)CC1`, the MIC in data set [1] stood at 118 µM (≈ 44 µg/mL).

On to `Cc1ccc2c(ccn2-c2nc(-c3cc(C(F)(F)F)ccc3F)cs2)c1`, for which, in data set [1], the MIC is more than 128 µM.

Take `Cc1ccc(C(=O)Nc2nc(-c3cc(C(F)(F)F)ccc3F)cs2)cc1`: the MIC in data set [1] was more than 128 µM.

For the compound `Cc1ccc(CNc2nc(-c3cc(C(F)(F)F)ccc3F)cs2)cc1`, in data set [1], the MIC is more than 128 µM.

Turning to `Fc1ccc(C(F)(F)F)cc1-c1csc(Nc2ccncc2)n1`, in data set [1], the MIC was more than 128 µM.

In the case of `Cc1ccc(Nc2nc(-c3cc(C(F)(F)F)ccc3F)cs2)cc1`, the MIC in data set [1] was determined as 27.5 µM (≈ 9.69 µg/mL). In addition, the IC50 in the data set with Vero worked out at 92.4 µM. In data set [4], the selectivity ratio turned out to be 3.4.

`Cc1ccc(N(C)c2nc(-c3cc(C(F)(F)F)ccc3F)cs2)cc1`: in data set [1], the minimal inhibitory concentration (MIC) turned out to be 31.7 µM (≈ 11.6 µg/mL). The IC50 with Vero was more than 128 µM.

With `Cc1cccc(Nc2nc(-c3cc(C(F)(F)F)ccc3F)cs2)c1`, in data set [1], the MIC is 29.8 µM (≈ 10.5 µg/mL).

For `Cc1ccccc1Nc1nc(-c2cc(C(F)(F)F)ccc2F)cs1`, the MIC in data set [1] was determined as 35.1 µM (≈ 12.4 µg/mL).

Take `Fc1ccc(C(F)(F)F)cc1-c1csc(Nc2ccc(Cl)cc2)n1`: the MIC in data set [2] was 31.5 µM; in data set [1], 19.2 µM (≈ 7.16 µg/mL). In addition, the Ratio in data set [3] stood at 2. Besides, in the data set with Vero, the IC50 turned out to be 46.6 µM. The selectivity ratio in data set [4] worked out at 2.4.

As to `Fc1ccc(C(F)(F)F)cc1-c1csc(Nc2cccc(Cl)c2)n1`, the MIC in data set [1] is 30.1 µM (≈ 11.2 µg/mL).

With `Fc1ccc(C(F)(F)F)cc1-c1csc(Nc2ccccc2Cl)n1`, the MIC in data set [1] is more than 128 µM.

On to `Fc1ccc(C(F)(F)F)cc1-c1csc(Nc2ccc(Cl)cc2Cl)n1`, for which, in data set [1], the MIC was more than 128 µM.

With `Fc1ccc(C(F)(F)F)cc1-c1csc(Nc2cc(Cl)cc(Cl)c2)n1`, the MIC in data set [2] was 15.2 µM; in data set [1], 15 µM (≈ 6.11 µg/mL). For the same compound, the IC50 in the data set on Vero was 50 µM. Also, the selectivity ratio in data set [4] turned out to be 3.3.

Consider `Cc1cc(C)cc(Nc2nc(-c3cc(C(F)(F)F)ccc3F)cs2)c1`, for which, in data set [1], the MIC was 30.1 µM (≈ 11 µg/mL).

As to `Cc1ccc(Nc2nc(-c3cc(C(F)(F)F)ccc3F)cs2)c(Cl)c1`, the MIC in data set [1] was more than 128 µM.

On to `Fc1ccc(Nc2nc(-c3cc(C(F)(F)F)ccc3F)cs2)cc1`, for which, in data set [1], the MIC turned out to be 59.5 µM (≈ 21.2 µg/mL).

With `Cc1ccc(Nc2nc(-c3cc(C(F)(F)F)ccc3F)cs2)c(C)c1`, in data set [1], the MIC was 30.8 µM (≈ 11.3 µg/mL).

Regarding `CCN(c1cc(Cl)cc(Cl)c1)c1nc(-c2cc(C(F)(F)F)ccc2F)cs1`, the minimum inhibitory concentration (MIC) in data set [1] was more than 128 µM.

For `COc1ccc(-c2csc(Nc3cc(Cl)cc(Cl)c3)n2)cc1`, the minimum inhibitory concentration (MIC) in data set [1] was 15.6 µM (≈ 5.48 µg/mL).

Turning to `Cc1ccc(Nc2nc(-c3ccc(C(F)(F)F)cc3)cs2)cc1`, the MIC in data set [1] is more than 128 µM.

Regarding `Cc1ccc(Nc2nc(-c3ccc(Cl)cc3)cs2)cc1`, in data set [1], the MIC is more than 128 µM.

Regarding `Cc1ccc(Nc2nc(-c3ccccc3Cl)cs2)cc1`, the MIC in data set [1] is more than 128 µM.

Regarding `Cc1ccc(Nc2nc(-c3ccc(C)cc3)cs2)cc1`, the MIC in data set [1] was more than 128 µM.

As for `Cc1ccc(Nc2nc(-c3ccccc3)cs2)cc1`, the MIC in data set [1] stood at 63.8 µM (≈ 17 µg/mL).

Turning to `Cc1ccc(Nc2nc(-c3ccc(O)cc3)cs2)cc1`, in data set [1], the minimum inhibitory concentration (MIC) is more than 128 µM.

`Clc1cc(Cl)cc(Nc2nc(-c3ccccc3)cs2)c1`: the MIC in data set [1] was 28.6 µM (≈ 9.19 µg/mL).

Turning to `Cc1sc(Nc2cc(Cl)cc(Cl)c2)nc1-c1ccccc1`, the MIC in data set [1] was found to be 28.9 µM (≈ 9.69 µg/mL).

In the case of `Clc1cc(Cl)cc(Nc2nc(-c3ccccc3)c(-c3ccccc3)s2)c1`, the MIC in data set [1] is more than 128 µM.

On to `NNC(=O)c1ccncc1` [ISONIAZID], for which the MIC in data set [1] is 0.4 µM (≈ 0.0549 µg/mL).

With `O=[N+]([O-])c1cn2c(n1)OC[C@@H](OCc1ccc(OC(F)(F)F)cc1)C2` [PRETOMANID], the MIC in data set [1] was determined as 0.8 µM (≈ 0.287 µg/mL).

As for `CO[C@H]1/C=C/O[C@@]2(C)Oc3c(C)c(O)c4c(O)c(c(/C=N/N5CCN(C)CC5)c(O)c4c3C2=O)NC(=O)/C(C)=C\C=C\[C@H](C)[C@H](O)[C@@H](C)[C@@H](O)[C@@H](C)[C@H](OC(C)=O)[C@@H]1C` [RIFAMPIN], the MIC in data set [1] worked out at 0.1 µM (≈ 0.0823 µg/mL).

`CN[C@@H]1[C@H](O[C@H]2[C@H](O[C@H]3[C@H](O)[C@@H](O)[C@H](N=C(N)N)[C@@H](O)[C@@H]3N=C(N)N)O[C@@H](C)[C@]2(O)C=O)O[C@@H](CO)[C@H](O)[C@H]1O` [STREPTOMYCIN]: the MIC in data set [1] was found to be 0.3 µM (≈ 0.174 µg/mL).
